Results as given in ChEMBL document CHEMBL1132565 (J Med Chem, 1999).
pIC50, pKi: −log10 of the molar value. Active and inactive are the calls of the source.

What was measured:
[1] = target: Delta-type opioid receptor (Mus musculus, UniProt P32300); assay: Displacement of [3H]NLT from Opioid receptor delta 1 of adult male mouse brain.
Mus musculus [2] = species: Mus musculus; assay: In vitro concentration required to inhibit electrically evoked twitch in isolated mouse vas deferens.; assay type: functional
How it was run: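 Mouse vas deferens field-stimulated with supramaximal bipolar rectangular pulses. Inhibition of the electrically evoked twitch measured. IC50 taken from concentration-response curves, at least six tissues.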

Cavia porcellus = species: Cavia porcellus; assay: In vitro concentration required to inhibit electrically evoked twitch in isolated guinea pig ileum.; assay type: functional
How it was run: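 Myenteric plexus-longitudinal muscle strips from male guinea pig small intestine, field-stimulated with supramaximal bipolar rectangular pulses. Inhibition of the electrically evoked twitch measured. IC50 taken from concentration-response curves, at least six tissues.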

Mu-type opioid receptor = Mu-type opioid receptor (Mus musculus, UniProt P42866); assay: Displacement of [3H]-DAGO from Opioid receptor mu 1 of adult male mouse brain.; assay type: tissue-based
Mu-type opioid receptor, sequence (P42866 whole entry): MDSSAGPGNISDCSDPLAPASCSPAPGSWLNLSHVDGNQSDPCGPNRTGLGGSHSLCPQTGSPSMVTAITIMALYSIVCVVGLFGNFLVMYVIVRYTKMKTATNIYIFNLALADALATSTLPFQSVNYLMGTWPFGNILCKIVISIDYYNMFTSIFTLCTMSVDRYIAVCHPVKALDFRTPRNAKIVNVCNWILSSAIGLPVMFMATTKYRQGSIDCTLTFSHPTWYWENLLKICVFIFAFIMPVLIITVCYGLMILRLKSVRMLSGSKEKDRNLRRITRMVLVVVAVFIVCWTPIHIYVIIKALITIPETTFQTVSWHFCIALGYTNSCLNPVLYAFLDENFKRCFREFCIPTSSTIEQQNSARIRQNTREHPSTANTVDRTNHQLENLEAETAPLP
How it was run: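 Crude membranes from adult male Albino Swiss mouse brain, pre-incubated 30 min at 25 °C to remove endogenous opioids. Competition against [3H]DAGO 0.5 nM on 1 mg membrane protein in 50 mM Tris-HCl pH 7.4, 35 °C for 90 min. Nonspecific binding defined with 10 µM naloxone, 12 inhibitor concentrations. GF/B filtration and scintillation counting. Ki from competition curves, run in triplicate.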

Mus musculus [3] = assay: Antinociceptive activity after subcutaneous administration in mice.; assay type: functional
How it was run: (§1)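 Male CD-1 mice (25-30 g), peptide dissolved in sterile Ringer's solution and injected subcutaneously at 0.05 mL/10 g, 5-8 animals per dose. Hot plate at 55 °C, latency to back-paw licking or escape jump recorded. Cut-off 15 s. Mice not responding within 5 s before drug were excluded. Testing every 15 min for the first hour, then every 30 min. %MPE calculated. AD50 with 95% CL by Litchfield-Wilcox.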

[4] = Half-life time of enzymatic breakdown in mouse brain.; assay type: ADME
How it was run: (§2)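 Methanol added to stop each sample, followed by centrifugation. Residual activity in the supernatant was bioassayed on GPI or MVD and expressed as % of time-0 recovery. Three experiments.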

[5] = Half-life time of enzymatic breakdown in mouse liver.; assay type: ADME; how it was run: as §2
Mus musculus [6] = assay: Antinociceptive activity after subcutaneous administration in mice. p<0.05 vs dermorphin; assay type: functional; how it was run: as §1
Mus musculus [7] = assay: Antinociceptive activity after subcutaneous administration in mice was determined in analgesia hotplate test; assay type: functional; how it was run: as §1
Mus musculus [8] = assay: Antinociceptive activity after subcutaneous administration in mice; the highest dose tested, 100 uM/Kg, was unable to produce a significant analgesia.; assay type: functional, organism-based; how it was run: as §1

Delta-type opioid receptor, sequence (P32300 whole entry): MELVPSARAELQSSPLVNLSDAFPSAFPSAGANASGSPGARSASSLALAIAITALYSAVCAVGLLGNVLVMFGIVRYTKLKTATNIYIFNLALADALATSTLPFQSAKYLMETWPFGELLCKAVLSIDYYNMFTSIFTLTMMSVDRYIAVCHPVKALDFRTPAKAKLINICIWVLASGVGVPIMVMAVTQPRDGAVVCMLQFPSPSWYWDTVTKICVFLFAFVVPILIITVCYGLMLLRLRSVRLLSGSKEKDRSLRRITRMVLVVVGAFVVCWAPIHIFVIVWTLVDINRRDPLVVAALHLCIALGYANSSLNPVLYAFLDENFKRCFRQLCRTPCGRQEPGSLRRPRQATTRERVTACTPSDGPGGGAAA

CC(=O)O[C@@H]1[C@H](O)[C@@H](O)[C@@H](O)O[C@@H]1COC(=O)[C@H](C)NC(=O)[C@@H]1CCCN1C(=O)[C@H](Cc1ccc(O)cc1)NC(=O)CNC(=O)[C@H](Cc1ccccc1)NC(=O)[C@@H](C)NC(=O)[C@@H](N)Cc1ccc(O)cc1 gave a pKi [1] of less than 5.30, a pIC50 (Mus musculus [2]) of 7.19 and a pIC50 (Cavia porcellus) of 8.22. For the same compound, the pKi (Mu-type opioid receptor) was 7.95 and the AD50 (Mus musculus [3]) was 6.6 µM/kg.
In the case of CC(C)[C@H](NC(=O)[C@H](CC(=O)O)NC(=O)[C@H](Cc1ccccc1)NC(=O)[C@@H](C)NC(=O)[C@@H](N)Cc1ccc(O)cc1)C(=O)N[C@H](C(=O)N[C@@H](C)C(=O)O[C@H]1O[C@H](O)[C@H](O)[C@@H](O)[C@H]1O)C(C)C, the pKi [1] was 6.75, the pIC50 (Mus musculus [2]) was 7.44 and the pIC50 (Cavia porcellus) was less than 5.70. The pKi (Mu-type opioid receptor) was 5.80.
Work on C[C@@H](NC(=O)[C@@H](N)Cc1ccc(O)cc1)C(=O)N[C@@H](Cc1ccccc1)C(=O)NCC(=O)N[C@@H](Cc1ccc(O)cc1)C(=O)N1C[C@H](O)C[C@H]1C(=O)N[C@@H](CCCCN)C(N)=O yielded a pKi [1] of 5.85, a half-life [4] of 0.5 h and a pIC50 (Mus musculus [2]) of 7.46. It also gave a pIC50 (Cavia porcellus) of 8.68, a half-life [5] of 0.333 h and a pKi (Mu-type opioid receptor) of 9.30. For the same compound, the AD50 (Mus musculus [6]) was 0.9 µM/kg.
C[C@H](NC(=O)[C@@H]1CCCN1C(=O)[C@H](Cc1ccc(O)cc1)NC(=O)CNC(=O)[C@H](Cc1ccccc1)NC(=O)[C@@H](C)NC(=O)[C@@H](N)Cc1ccc(O)cc1)C(N)=O showed a pKi [1] of 5.95, a pIC50 (Mus musculus [2]) of 7.62 and a pIC50 (Cavia porcellus) of 8.80. The pKi (Mu-type opioid receptor) was 8.92.
CC(C)[C@H](NC(=O)[C@H](CC(=O)O)NC(=O)[C@H](Cc1ccccc1)NC(=O)[C@@H](C)NC(=O)[C@@H](N)Cc1ccc(O)cc1)C(=O)N[C@H](C(=O)N[C@@H](C)C(N)=O)C(C)C gave a pKi [1] of 7.40, a pIC50 (Mus musculus [2]) of 8.16 and a pIC50 (Cavia porcellus) of less than 5.70. It also gave a pKi (Mu-type opioid receptor) of 5.72.
Work on C[C@@H](NC(=O)[C@@H](N)Cc1ccc(O)cc1)C(=O)N[C@@H](Cc1ccccc1)C(=O)NCC(=O)N[C@@H](Cc1ccc(O)cc1)C(=O)N1CCC[C@H]1C(=O)N[C@@H](CO)C(=O)OC[C@H]1O[C@H](O)[C@H](O)[C@@H](O)[C@@H]1O yielded a half-life [4] of 0.633 h, a pIC50 (Mus musculus [2]) of 7.40 and a pIC50 (Cavia porcellus) of 8.46. For the same compound, the AD50 (Mus musculus [7]) was 1.4 µM/kg and the half-life [5] was 0.5 h.
Compound C[C@H](NC(=O)[C@@H]1CCCN1C(=O)[C@H](Cc1ccc(O)cc1)NC(=O)CNC(=O)[C@H](Cc1ccccc1)NC(=O)[C@@H](C)NC(=O)[C@@H](N)Cc1ccc(O)cc1)C(=O)OC[C@H]1O[C@H](O)[C@H](O)[C@@H](O)[C@H]1O has a pKi [1] of 5.55, a pIC50 (Mus musculus [2]) of 7.26 and a pIC50 (Cavia porcellus) of 8.40. It also gave an AD50 (Mus musculus [7]) of 1.1 µM/kg and a pKi (Mu-type opioid receptor) of 8.60.
With C[C@@H](NC(=O)[C@@H](N)Cc1ccc(O)cc1)C(=O)N[C@@H](Cc1ccccc1)C(=O)NCC(=O)N[C@@H](Cc1ccc(O)cc1)C(=O)N1CCC[C@H]1C(=O)N[C@@H](CO)C(N)=O [DERMORPHIN] the half-life [4] was 0.333 h, the pIC50 (Mus musculus [2]) was 7.72 and the pIC50 (Cavia porcellus) was 8.82. It also gave a half-life [5] of 0.167 h, a pKi (Mu-type opioid receptor) of 8.96 and an AD50 (Mus musculus [3]) of 2.4 µM/kg.
With CC(C)[C@H](NC(=O)[C@H](CC(=O)O)NC(=O)[C@H](Cc1ccccc1)NC(=O)[C@@H](C)NC(=O)[C@@H](N)Cc1ccc(O)cc1)C(=O)N[C@H](C(=O)N[C@H](CO)C(=O)OC[C@H]1O[C@H](O)[C@H](O)[C@@H](O)[C@@H]1O)C(C)C the AD50 (Mus musculus [7]) was 44 µM/kg.
In the case of CC(C)[C@H](NC(=O)[C@H](CC(=O)O)NC(=O)[C@H](Cc1ccccc1)NC(=O)[C@@H](C)NC(=O)[C@@H](N)Cc1ccc(O)cc1)C(=O)N[C@H](C(=O)N[C@H](C)C(N)=O)C(C)C, the AD50 (Mus musculus [8]) was “inactive”.
With CC(=O)O[C@H]1[C@@H](OC(=O)[C@H](C)NC(=O)[C@@H](NC(=O)[C@@H](NC(=O)[C@H](CC(=O)O)NC(=O)[C@H](Cc2ccccc2)NC(=O)[C@@H](C)NC(=O)[C@@H](N)Cc2ccc(O)cc2)C(C)C)C(C)C)O[C@H](O)[C@H](O)[C@H]1O the pKi [1] was 6.80, the pIC50 (Mus musculus [2]) was 7.37 and the pIC50 (Cavia porcellus) was less than 5.70. It also gave a pKi (Mu-type opioid receptor) of 5.55.
For CC(C)[C@H](NC(=O)[C@H](CC(=O)O)NC(=O)[C@H](Cc1ccccc1)NC(=O)[C@@H](C)NC(=O)[C@@H](N)Cc1ccc(O)cc1)C(=O)N[C@H](C(=O)NCC(N)=O)C(C)C [DELTORPHIN C], the half-life [4] was 4 h, the pIC50 (Mus musculus [2]) was 9.70 and the pIC50 (Cavia porcellus) was 5.91. The half-life [5] was 1.83 h, the pKi (Mu-type opioid receptor) was 5.70 and the AD50 (Mus musculus [3]) was 87 µM/kg.
CC(=O)O[C@H]1[C@H](O)[C@@H](O)[C@@H](O)O[C@@H]1COC(=O)[C@@H](CO)NC(=O)[C@@H](NC(=O)[C@@H](NC(=O)[C@H](CC(=O)O)NC(=O)[C@H](Cc1ccccc1)NC(=O)[C@@H](C)NC(=O)[C@@H](N)Cc1ccc(O)cc1)C(C)C)C(C)C showed an AD50 (Mus musculus [3]) of 70 µM/kg.
Compound CC(=O)O[C@H]1[C@@H](OC(=O)[C@@H](C)NC(=O)[C@@H](NC(=O)[C@@H](NC(=O)[C@H](CC(=O)O)NC(=O)[C@H](Cc2ccccc2)NC(=O)[C@@H](C)NC(=O)[C@@H](N)Cc2ccc(O)cc2)C(C)C)C(C)C)O[C@H](O)[C@H](O)[C@H]1O has an AD50 (Mus musculus [7]) of 61 µM/kg.
CC(C)[C@H](NC(=O)[C@H](CC(=O)O)NC(=O)[C@H](Cc1ccccc1)NC(=O)[C@@H](C)NC(=O)[C@@H](N)Cc1ccc(O)cc1)C(=O)N[C@H](C(=O)N[C@@H](CO)C(N)=O)C(C)C gave a pKi [1] of 7.52, a pIC50 (Mus musculus [2]) of 8.37 and a pIC50 (Cavia porcellus) of 5.85. For the same compound, the pKi (Mu-type opioid receptor) was 5.96.
For CC(C)[C@H](NC(=O)[C@H](CC(=O)O)NC(=O)[C@H](Cc1ccccc1)NC(=O)[C@@H](C)NC(=O)[C@@H](N)Cc1ccc(O)cc1)C(=O)N[C@H](C(=O)N[C@H](C)C(=O)O[C@H]1O[C@H](O)[C@H](O)[C@@H](O)[C@H]1O)C(C)C, the AD50 (Mus musculus [7]) was 19 µM/kg.
CC(=O)O[C@H]1[C@H](O)[C@@H](O)[C@@H](O)O[C@@H]1COC(=O)[C@H](CO)NC(=O)[C@@H](NC(=O)[C@@H](NC(=O)[C@H](CC(=O)O)NC(=O)[C@H](Cc1ccccc1)NC(=O)[C@@H](C)NC(=O)[C@@H](N)Cc1ccc(O)cc1)C(C)C)C(C)C showed a pKi [1] of 7.55, a half-life [4] greater than 4 h and a pIC50 (Mus musculus [2]) of 8.57. For the same compound, the pIC50 (Cavia porcellus) was 5.72, the half-life [5] was 4 h and the pKi (Mu-type opioid receptor) was 5.72.
CC(=O)O[C@H]1[C@H](O)[C@@H](O)[C@@H](O)O[C@@H]1COC(=O)[C@H](CO)NC(=O)[C@@H]1CCCN1C(=O)[C@H](Cc1ccc(O)cc1)NC(=O)CNC(=O)[C@H](Cc1ccccc1)NC(=O)[C@@H](C)NC(=O)[C@@H](N)Cc1ccc(O)cc1 showed a half-life [4] of 1.5 h, a pIC50 (Mus musculus [2]) of 7.74 and a pIC50 (Cavia porcellus) of 8.09. The half-life [5] was 1 h and the AD50 (Mus musculus [3]) was 4.6 µM/kg.
CC(C)[C@H](NC(=O)[C@H](CC(=O)O)NC(=O)[C@H](Cc1ccccc1)NC(=O)[C@@H](C)NC(=O)[C@@H](N)Cc1ccc(O)cc1)C(=O)N[C@H](C(=O)N[C@@H](CO)C(=O)OC[C@H]1O[C@H](O)[C@H](O)[C@@H](O)[C@@H]1O)C(C)C gave a pKi [1] of 7.64, a half-life [4] greater than 4 h and a pIC50 (Mus musculus [2]) of 8.51. The pIC50 (Cavia porcellus) was 5.80, the half-life [5] was 3 h and the pKi (Mu-type opioid receptor) was 6.06.
